For ten molecules, inhibition results are on record in PubChem BioAssay AID720702 (The Scripps Research Institute Molecular Screening Center, 2013).

Hit rate of the full screen: of about 370,000 compounds, about 1,200 (0.32%) were called active. This excerpt belongs to a sample that is enriched for actives. A number with no mark means an inactive call.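 Rule for the calls: active = inhibition above the mean of all tested compounds plus 3 SD, set per campaign (cut at about 25% in these data); inactive = the rest.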

The target in the assay is Tyrosyl-DNA phosphodiesterase 2 (Homo sapiens) (UniProt O95551). In words: blockers of TDP2 phosphodiesterase activity – biochemical, epi absorbance, recombinant enzyme, primary screen (AID 720702).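 Note: 0% = DMSO with enzyme and 100% = buffer with substrate but no TDP2.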 The conditions noted are these: recombinant TDP2, T5PNP hydrolysis, p-nitrophenol absorbance 415 nm; at 12.8 µM; hits give high values. The essentials: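 Material: recombinant human TDP2; quantity: TDP2 enzyme at 120 nM final; medium: Tris-HCl pH 7.5 with MgCl2; compound: single concentration, 12.8 µM nominal, with 1% DMSO; incubation: 2 h enzyme incubation at 37 °C; signal: epi absorbance; measure: percent inhibition; benchmarks: high control without enzyme, low control DMSO plus TDP2; repeats: singlicate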
Chain of Tyrosyl-DNA phosphodiesterase 2 (Homo sapiens) (O95551 whole entry, looked up): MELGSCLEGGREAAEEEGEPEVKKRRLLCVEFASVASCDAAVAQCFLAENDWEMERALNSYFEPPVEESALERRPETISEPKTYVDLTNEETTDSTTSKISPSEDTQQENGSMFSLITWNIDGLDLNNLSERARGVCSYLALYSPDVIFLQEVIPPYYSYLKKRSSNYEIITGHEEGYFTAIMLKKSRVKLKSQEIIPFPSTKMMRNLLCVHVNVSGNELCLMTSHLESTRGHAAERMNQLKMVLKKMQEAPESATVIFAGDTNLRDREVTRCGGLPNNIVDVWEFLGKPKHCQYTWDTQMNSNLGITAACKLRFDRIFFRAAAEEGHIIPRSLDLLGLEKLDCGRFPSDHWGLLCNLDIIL
As to `CC(Cc1cccs1)NCc1ccc(Cl)cc1` (stereo not given), the inhibition is 4.69%.
For the molecule `O=C1NC(=O)N(Cc2ccco2)C(=O)/C1=C\c1ccc(-c2ccc(F)cc2)o1`, the inhibition is 26.3% (active).
As for `CCC(C)NC1(c2ccccc2)CCCCC1` (stereo not given), the figure is 5%; as for `Cn1c(C(=O)N2CCC(C(=O)N3CCC4(CC3)OCCO4)CC2)cc2sccc21`, -4.33%; as for `COc1cc(Cn2c(N)c(C(=O)NCc3ccco3)c3nc4ccccc4nc32)cc(OC)c1OC`, 0.54%.
Turning to `N[C@@H](Cc1c[nH]c2ccccc12)c1nnc(SCc2c(F)cccc2Cl)o1`, the inhibition is 5.28%.
As for `CCOC(=O)c1cccc(C2=C(CNC(=O)c3ccncc3)[C@H]3CC[C@@H](C2)N3Cc2ccccc2)c1`, the figure is 4.63%.
Consider `CCOC(=O)c1c(N)n(Cc2ccccc2)c2nc3ccccc3nc12`, for which the inhibition is 82.6% (active).
As for `Cc1ccccc1CCC[C@@H](CC1CCCCC1)CN(C)C(=O)Oc1ccccc1`, the figure is -0.32%; as for `CCC(C)n1c(O)c(/C=N/Nc2nc3c(c(=O)n(C)c(=O)n3C)n2C)c(=O)[nH]c1=S` (stereo not given), -0.24%.

The inhibition is the drop in the measured response relative to a control, in per cent.
